Laboratory results from BindingDB's records for doi:10.1016/j.ejmech.2013.05.047 (Chulalongkorn University, 2013).

Experiments:
[1] = molecular target: T1, Lysosomal alpha-glucosidase (Rattus norvegicus, UniProt Q6P7A9); assay: Competitive inhibition of rat intestine maltase using maltose as substrate by Lineweaver-Burk plot analysis
Summary of the method: (§1)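 Same maltase/sucrase reactions, with activity held at 0.45 (maltase) and 0.09 (sucrase) U/mg protein. Inhibitor 0 to 20.4 mM against substrate 1.0 to 20.0 mM. Vmax and Km obtained from Lineweaver–Burk intercepts and slopes. Ki (EI) from a secondary plot of slope versus inhibitor concentration; Ki′ (ESI) from a secondary plot of intercept versus inhibitor concentration.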

[2] = molecular target: T1, Lysosomal alpha-glucosidase; assay: Non-competitive inhibition of rat intestine maltase using maltose as substrate by Lineweaver-Burk plot analysis; summary of the method: as §1
[3] = molecular target: T1, Lysosomal alpha-glucosidase; assay: Inhibition of rat intestine maltase using maltose as substrate incubated for 10 mins prior to substrate addition measured after 40 mins by glucose oxidase colorimetric method
Summary of the method: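 Crude intestinal enzyme supernatant (12,000 g, 30 min) preincubated with test compound (1 mg/mL, 10 µL) at 37 C for 10 min. Substrate in 0.1 M phosphate buffer pH 6.9 was then added: maltose 0.58 mM for maltase, sucrose 20 mM for sucrase. Incubated 40 min at 37 C, stopped by heating at 80 C for 15 min. Released glucose measured by the glucose oxidase kit. % inhibition = [(A0 − A1)/A0] × 100.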

T1 sequence (Q6P7A9 whole entry): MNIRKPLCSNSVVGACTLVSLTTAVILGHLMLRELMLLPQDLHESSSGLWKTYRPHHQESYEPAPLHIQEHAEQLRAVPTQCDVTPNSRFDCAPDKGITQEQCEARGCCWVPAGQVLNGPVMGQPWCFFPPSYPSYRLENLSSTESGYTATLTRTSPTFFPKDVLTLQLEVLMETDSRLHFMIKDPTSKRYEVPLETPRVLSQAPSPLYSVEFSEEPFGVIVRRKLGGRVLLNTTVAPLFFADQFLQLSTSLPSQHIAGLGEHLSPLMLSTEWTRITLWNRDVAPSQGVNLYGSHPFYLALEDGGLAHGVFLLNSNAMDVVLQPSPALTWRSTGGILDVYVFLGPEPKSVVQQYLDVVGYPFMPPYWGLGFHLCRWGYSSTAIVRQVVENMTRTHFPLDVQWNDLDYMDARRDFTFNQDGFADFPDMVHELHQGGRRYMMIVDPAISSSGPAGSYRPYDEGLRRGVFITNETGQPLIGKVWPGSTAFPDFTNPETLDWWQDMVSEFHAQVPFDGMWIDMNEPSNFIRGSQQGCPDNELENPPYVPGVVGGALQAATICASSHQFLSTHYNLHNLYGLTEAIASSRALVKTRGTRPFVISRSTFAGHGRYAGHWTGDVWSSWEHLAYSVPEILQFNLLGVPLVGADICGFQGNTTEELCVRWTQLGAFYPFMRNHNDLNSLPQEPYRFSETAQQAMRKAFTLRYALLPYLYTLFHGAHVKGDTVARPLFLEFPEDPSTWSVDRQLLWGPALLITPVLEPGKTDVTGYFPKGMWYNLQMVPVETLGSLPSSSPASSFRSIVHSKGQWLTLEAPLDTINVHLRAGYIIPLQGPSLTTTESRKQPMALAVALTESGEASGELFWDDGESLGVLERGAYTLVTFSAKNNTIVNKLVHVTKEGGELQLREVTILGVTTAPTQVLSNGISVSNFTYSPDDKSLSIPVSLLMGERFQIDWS

Row | Ki [1] | Ki [2] | IC50 [3] | SMILES
1 | 23.8 µM | 64.5 µM | 5.31 µM | O=C(/C=C/c1ccc(O)c(O)c1)O[C@@H]1C[C@@H](O)[C@H](O)[C@@H](O)[C@H]1O
2 | – | – | 367 µM | COc1ccc(/C=C/C(=O)O[C@H]2C[C@@H](O)[C@H](O)[C@@H](O)[C@H]2O)cc1O
3 | – | – | 20.8 µM | COc1ccc(/C=C/C(=O)O[C@@H]2C[C@@H](O)[C@H](O)[C@@H](O)[C@H]2O)cc1O
4 | – | – | 21.1 µM | COc1cc(/C=C/C(=O)O[C@H]2C[C@@H](O)[C@H](O)[C@@H](O)[C@H]2O)ccc1O
5 | – | – | 51.9 µM | COc1cc(/C=C/C(=O)O[C@@H]2C[C@@H](O)[C@H](O)[C@@H](O)[C@H]2O)ccc1O
6 | – | – | 497 µM | O=C(/C=C/c1ccc(O)c(O)c1)O[C@H]1C[C@@H](O)[C@H](O)[C@@H](O)[C@H]1O
7 | – | – | 34.7 µM | O=C(O)/C=C/c1ccc(O)c(O)c1 [3,4-Dihydroxycinnamate, XVII]
